Dynein transport – inhibitors of GR-EGFP nuclear translocation, primary screen, dynein cargo transport inhibitor project, imaging, high-content, 3617.4 mouse cells; test concentration mostly 20 µM; stimulated with dexamethasone, 1 µM; stronger effect = lower value; z-score, hits read low; 220,000 tested, 0.47% active;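 active means plate z-score of nuclear minus cytoplasmic receptor signal below a set negative limit, without overly bright fluorescence or cell loss, cut at about -3.5 in these data, passing the limit was not always enough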;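 further: z-score of nuclear minus cytoplasmic ring GR-EGFP intensity difference per well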
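Buffer or medium – tet-free medium with charcoal-stripped serum · Signal – automated 10x imaging of fixed Hoechst-stained cells · Also added – dexamethasone agonist, 1.0 µM final, for 30 min · Incubation – induction 48 h, compound 1 h, agonist 30 min · Read-out – GR-EGFP nuclear translocation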
HCT116 PTEN-null – growth suppression of PTEN-null HCT116, primary screen, cell-based, CellTiter-Glo; 140,000 tested, 1.2% active; HCT116 PTEN-null viability, 60 h; stronger effect = lower value; AID 827, 2007; viability, % at 10 µM;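 active means viability at or below a set limit, 4 SD under the median of all tested compounds, cut at about 3.7% in these data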;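 further: PTEN knockout HCT116 line with beta catenin targeted HCT116 as companion control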
Autophagy mod – autophagy modulators in MEF cells, primary screen, imaging, high-content, MEF GFP-LC3. MEF GFP-LC3 puncta imaging; test concentration mostly 10 µM. calls only at 10 µM (by protocol). 190,000 tested, 0.98% active. AID 463193, 2010;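 active means percentage of spot-positive cells more than 3 SD above its plate mean, without a fluorescence outlier flag or 80% toxicity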
L major viab – Leishmania major promastigote growth inhibition, primary screen. Leishmania major promastigotes, resazurin fluorescence viability. AID 1063, 2008. 200,000 tested, 9% active. inhibition, % at 10 µM; in the data active means inhibition above about 50%;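 further: promastigotes grown with compound for 44 hours at 28 °C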
HCT116 bCat-KO – primary screen for growth suppressors in beta-catenin knockout HCT116 cells (colon tumor, human); 140,000 tested, 1.5% active; HCT116 beta-catenin knockout viability, CellTiter-Glo, 60 h; stronger effect = lower value; viability, % at 10 µM;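 active means viability at or under a set limit, the compound median less 4 SD, cut at about 6% in these data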
Each line names hits and unclear results; the compound was inactive in the other large screens. An excerpt weighted towards active compounds, which were near 9.2% of everything screened.

Nc1c(C(=O)NCc2ccc(F)cc2)c2nc3ccccc3nc2n1CCCN1CCOCC1	HCT116 PTEN-null 1.0, L major viab 100, HCT116 bCat-KO 1.3
COc1ccc(C)cc1-n1nnnc1SCC(=O)Nc1cccnc1Cl	L major viab 92
Cc1nc2ccccc2c(=O)n1NC(=O)CCC(=O)O	none (no result: HCT116 PTEN-null, HCT116 bCat-KO)
O=C(C1CCN(C2CCN(C/C(Cl)=C/c3ccccc3)CC2)CC1)N1CCOCC1	L major viab 97 (no result: HCT116 PTEN-null, HCT116 bCat-KO)
Cc1nnc2sc(-c3cccc(NC(=O)c4ccc(-c5cccc(Cl)c5)o4)c3)nn12	L major viab 98 (no result: HCT116 PTEN-null, HCT116 bCat-KO)
O=C(Nc1cc(S(=O)(=O)Nc2ccc(Cl)cc2)ccc1O)c1ccc(S(=O)(=O)N2CCCCCC2)cc1	none (no result: HCT116 PTEN-null, HCT116 bCat-KO)
Nc1nccc(-c2nn(-c3ccc(Cl)cc3)ccc2=O)n1	none (no result: HCT116 PTEN-null, Autophagy mod, L major viab, HCT116 bCat-KO)
O=C(Nc1nnc(SCc2ccc(F)cc2)s1)c1ccccn1	L major viab 98.8 (no result: HCT116 PTEN-null, HCT116 bCat-KO)
CCN1CCN(C(=S)Nc2ccc3nc(N4CCN(C)CC4)cc(C)c3c2)CC1	L major viab 67
CCCCOCCCNS(=O)(=O)c1ccccc1	none
COc1ccc(C(=O)N(c2ccc(OC)cc2)S(=O)(=O)c2cccs2)cc1	L major viab 76.5
O=c1cc(/C=C/c2c(F)cccc2Cl)[nH]c2ccccc12	none
CCOc1ccc(S(=O)(=O)NCCCN2CCOCC2)c2ccccc12	L major viab 85.3
CCOC(=O)c1cnc2nc(C)[nH]n2c1=O	none
O=C(Nc1cccc(Cl)c1)c1ccc2c(c1)SC1=NS(=O)(=O)CCN12	none (no result: HCT116 PTEN-null, HCT116 bCat-KO)
Cc1ccc(S(=O)(=O)N2CCOCC2)cc1C(=O)Nc1nc(-c2cccnc2)cs1	none
Cc1cc(C)c2oc(-c3ccc(C)c(NC(=S)NC(=O)c4cccs4)c3)nc2c1	HCT116 PTEN-null 2.7, HCT116 bCat-KO 3.8
CCOC(=O)N1CCC(n2c(SCC(=O)NCCC3=CCCCC3)nc3ccccc3c2=O)CC1	L major viab 70.3
CCC1(C)CC(CCNS(=O)(=O)c2ccc(C)cc2)(c2ccc(C)cc2)CCO1 (stereo not given)	L major viab 51.8
CN(C)CCC1Sc2ccccc2Oc2ccccc21 (stereo not given)	L major viab 100
COc1ccccc1NC(=S)N(Cc1ccco1)Cc1cc2ccc(C)c(C)c2[nH]c1=O	none
CCNS(=O)(=O)c1ccc(NC(=S)NCC2CCCO2)cc1 (stereo not given)	none (no result: HCT116 PTEN-null, HCT116 bCat-KO)
Cc1ccc(C)c(Cn2c(O)c(N=NC(=S)Nc3ccccc3F)c3ccccc32)c1	L major viab 96 (no result: HCT116 PTEN-null, HCT116 bCat-KO)
Cc1ccc(NC(=S)NCCc2ccccc2)nc1	none (no result: HCT116 PTEN-null, HCT116 bCat-KO)
CCOC(=O)c1cnc2c(ccc3ccccc32)c1NCCO	none
CC1CN(C(=O)c2ccccc2)C(=Nc2cccc(S(=O)(=O)N(C)C)c2)S1 (stereo not given)	L major viab 82.8
COCC(C)n1c(SCC(=O)NCCC2=CCCCC2)nc2ccccc2c1=O (stereo not given)	L major viab 92.5
CC(C)(C)c1ccc(C(=O)Oc2ccccc2CCC(=O)O)cc1	none (no result: HCT116 PTEN-null, Autophagy mod, L major viab, HCT116 bCat-KO)
S=C(NCCN1CCOCC1)Nc1ccc(Cl)cc1Cl	L major viab 96
CC(C)NCC(O)COC1CCC(C(C)(C)C)CC1 (stereo not given)	L major viab 90 (no result: HCT116 PTEN-null, HCT116 bCat-KO)
CCN1C(=O)C2(C(C#N)=C(N)Oc3c2c(C)nn3-c2ccccc2)c2ccccc21 (stereo not given)	L major viab 85.5
CCOC(=O)c1c(NC(=O)Cn2cnc([N+](=O)[O-])n2)sc2c1CCC(C)C2 (stereo not given)	L major viab 98
Cc1ccc(N(Cc2cc3cc(C)ccc3[nH]c2=O)C(=O)c2cccs2)cc1	none
C=CCOc1c(Br)cc(CNn2nnnc2N)cc1OC	L major viab 101
COc1cc(C(=O)Nc2cccc(-c3nc4cc(C)cc(C)c4o3)c2)cc(OC)c1OC	none
CC(C)CC(=O)NC(=S)Nc1ccc(S(=O)(=O)N2CCN(C)CC2)cc1	L major viab 67
O=C(Nc1nc2ccccc2s1)C1=NN(c2ccccc2)C(=O)CC1	none
CC(CNC(=O)c1ccc(C(C)(C)C)cc1)CN(C)C (stereo not given)	none
COc1cc(N/N=C/c2ccc(N(C)C)cc2)ncn1	none (no result: HCT116 PTEN-null, HCT116 bCat-KO)
COC(=O)/C=C1/N/C(=N\c2nc(C)cc(C)n2)N(c2ccc(Cl)cc2)C1=O	L major viab 50
COC1=C/C(=C/c2c(O)c(C#N)c3ccccn23)C=CC1=O	none (no result: HCT116 PTEN-null, Autophagy mod, L major viab, HCT116 bCat-KO)
CCOP(=O)(OCC)c1nc(-c2cccc3ccccc23)oc1NCc1ccccc1	none
COC(=O)C1=C(C)NC2=C(C(=O)CC(C)(C)C2)C1c1cnn(C)c1C (stereo not given)	none
O=C(N/N=C/c1cccc([N+](=O)[O-])c1)c1cc2c(ccc3ccccc32)o1	none
O=C(c1ccco1)N1CCN(C(=O)C(Sc2ccccc2)c2ccccc2)CC1 (stereo not given)	L major viab 59
CC(C)(C)c1ccc(/C=C/C(=O)c2ccc(NC3=NCCCS3)cc2)cc1	HCT116 PTEN-null 0.9, L major viab 100, HCT116 bCat-KO 1.1
COc1cc(C(=O)Nc2nc(-c3ccc(F)cc3)cs2)ccc1OCC(=O)N1CCOCC1	L major viab 96
COc1ccccc1N(CC(=O)Nc1cccnc1)S(C)(=O)=O	none
COc1ccc(C(=O)NNC(=O)c2snnc2C)cc1	none (no result: HCT116 PTEN-null, Autophagy mod, L major viab, HCT116 bCat-KO)
COc1ccc(CCNC(=O)CCNC(=O)c2ccc(Br)cc2)cc1OC	none
OC(COc1ccc(Cl)c2ccccc12)CN1CCN(c2ccccn2)CC1 (stereo not given)	none
Cc1ccc(S(=O)(=O)/N=C2/C=C(Sc3ncn[nH]3)C(=O)c3ccccc32)c(C)c1	Dynein transport -3.6, HCT116 PTEN-null 2.8, L major viab 99, HCT116 bCat-KO 1.9
COc1ccccc1NC(=O)CC(=O)CSc1nnc(-c2ccc(C)cc2)n1C	none
COc1cc(CNCCN(C)C)c(Br)cc1OCC(=O)NCc1ccccc1	L major viab 99.5
Oc1ccc(N=C/C=C/c2ccc(Br)cc2)cc1-c1nc2ccccc2s1	none
CCc1ccc(-c2nc(CN3CCC(C(=O)N4CCN(c5ccccc5)CC4)CC3)c(C)o2)cc1	HCT116 PTEN-null 2.4, L major viab 82, HCT116 bCat-KO 2.0
Cc1ccc(SCc2nc(N)nc(Nc3ccccc3C)n2)c(C)c1	L major viab 60
CCOc1ccc2c(c1)OC(c1ccc(C)cc1)(C(F)(F)F)NC2=O (stereo not given)	L major viab 100
Cc1cc(C(=O)Nc2ccc(OCc3ccccc3)cc2)c(C)o1	none (no result: HCT116 PTEN-null, HCT116 bCat-KO)

Compound activity from PubChem BioAssay.
